Active and inactive are the calls of the source.
What was measured:
[1] = target: T1, G-protein coupled receptor 84 (Homo sapiens, UniProt Q9NQS5); assay: Agonist activity at Gi coupled human GPR84 expressed in CHO cells assessed as inhibition of forskolin-induced cAMP accumulation at 10 uM after 15 mins in presence of [3H]-cAMP by radiometric assay relative to decanoic acid; format: functional, cell-based
How it was run: (§1)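 Forskolin (10 µM) added with or without test compound for 15 min. Cells lysed in hot (90 °C) EDTA/Triton X-100 solution. cAMP measured radiometrically with bovine adrenal binding protein and [³H]cAMP, expressed as % of forskolin-alone response.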

[2] = target: T1, G-protein coupled receptor 84; assay: Agonist activity at Gi coupled human GPR84 expressed in CHO cells assessed as inhibition of forskolin-induced cAMP accumulation after 15 mins in presence of [3H]-cAMP by radiometric assay; format: functional, cell-based; how it was run: as §1
[3] = target: T1, G-protein coupled receptor 84; assay: Antagonist activity at Gi coupled human GPR84 expressed in CHO cells assessed as inhibition of decanoic acid-induced receptor activation at 10 uM; format: cell-based
[4] = target: Free fatty acid receptor 1 (Homo sapiens, UniProt O14842); assay: Agonist activity at Gq protein coupled human FFAR1 expressed in human 1321N1 cells assessed as induction of intracellular calcium level at 10 uM measured at 1.2 secs time interval by Fluo-4-AM dye based fluorescence assay; format: functional, cell-based
Free fatty acid receptor 1, sequence (O14842 whole entry): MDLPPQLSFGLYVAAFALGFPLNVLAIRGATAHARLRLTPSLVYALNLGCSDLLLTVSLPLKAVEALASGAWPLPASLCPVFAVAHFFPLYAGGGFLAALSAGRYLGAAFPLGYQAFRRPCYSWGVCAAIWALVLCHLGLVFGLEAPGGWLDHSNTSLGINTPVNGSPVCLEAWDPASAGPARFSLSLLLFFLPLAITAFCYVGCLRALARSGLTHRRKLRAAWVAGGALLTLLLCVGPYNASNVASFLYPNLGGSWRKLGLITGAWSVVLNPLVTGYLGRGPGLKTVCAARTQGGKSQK
How it was run: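 1321N1 astrocytoma cells retrovirally expressing human FFAR1, 50,000 per well, loaded 60 min at rt in dark with 3 µM Fluo-4-AM and 0.06 % Pluronic F-127 in HBSS. Compounds at 10 µM final; antagonist mode uses 30 min preincubation before TUG-424 (final 1 µM). Fluorescence at 520 nm (excitation 485 nm), 90 reads at 1.2 s intervals. Normalized to TUG-424 at 10 µM (agonist) or 1 µM (antagonist).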

[5] = target: T2, Free fatty acid receptor 4 (Homo sapiens) (UniProt Q5NUL3); assay: Agonist activity at human FFAR4 expressed in CHO cells assessed as beta-arrestin recruitment at 10 uM after 90 mins by beta-galactosidase complementation assay; format: cell-based
T2 sequence (whole entry): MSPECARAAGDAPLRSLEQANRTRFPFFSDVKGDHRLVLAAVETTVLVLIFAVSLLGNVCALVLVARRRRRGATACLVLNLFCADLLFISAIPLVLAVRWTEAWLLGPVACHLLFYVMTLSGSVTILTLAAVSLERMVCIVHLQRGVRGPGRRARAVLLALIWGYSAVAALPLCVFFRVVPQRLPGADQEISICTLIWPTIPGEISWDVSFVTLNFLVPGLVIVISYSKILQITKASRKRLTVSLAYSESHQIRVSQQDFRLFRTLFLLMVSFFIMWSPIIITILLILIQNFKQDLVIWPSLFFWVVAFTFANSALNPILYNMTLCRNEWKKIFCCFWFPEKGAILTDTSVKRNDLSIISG
How it was run: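 Human FFAR4 in CHO β-galactosidase complementation cells, 30,000 per well, serum-free F12 ~4 h before assay; final DMSO 1 %, compounds 10 µM. Agonist mode: 90 min with agonist, then detection 60 min rt dark; luminescence. 3–4 experiments in duplicate.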

[6] = target: T2, Free fatty acid receptor 4 (Homo sapiens); assay: Antagonist activity at human FFAR4 expressed in CHO cells assessed as inhibition of TUG-89-induced beta-arrestin recruitment at 10 uM preincubated for 30 mins followed by TUG-89 addition measured after 90 mins by beta-galactosidase complementation assay; format: cell-based
[7] = target: T1, G-protein coupled receptor 84; assay: Agonist activity at human GPR84 expressed in CHO cells assessed as beta-arrestin recruitment at 10 uM after 90 mins by beta-galactosidase complementation assay relative to embelin; format: cell-based
How it was run: (§2)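 CHO cells co-expressing human GPR84–β-galactosidase fragment and β-arrestin–complementary fragment, 20,000 per well. Compounds in DMSO (final ≤1 %) added for 90 min, then detection reagent for 60 min at rt; luminescence read. Three to five independent experiments in duplicate.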

[8] = target: T1, G-protein coupled receptor 84; assay: Agonist activity at human GPR84 expressed in CHO cells assessed as beta-arrestin recruitment after 90 mins by beta-galactosidase complementation assay; format: cell-based; how it was run: as §2

T1 sequence (Q9NQS5 whole entry): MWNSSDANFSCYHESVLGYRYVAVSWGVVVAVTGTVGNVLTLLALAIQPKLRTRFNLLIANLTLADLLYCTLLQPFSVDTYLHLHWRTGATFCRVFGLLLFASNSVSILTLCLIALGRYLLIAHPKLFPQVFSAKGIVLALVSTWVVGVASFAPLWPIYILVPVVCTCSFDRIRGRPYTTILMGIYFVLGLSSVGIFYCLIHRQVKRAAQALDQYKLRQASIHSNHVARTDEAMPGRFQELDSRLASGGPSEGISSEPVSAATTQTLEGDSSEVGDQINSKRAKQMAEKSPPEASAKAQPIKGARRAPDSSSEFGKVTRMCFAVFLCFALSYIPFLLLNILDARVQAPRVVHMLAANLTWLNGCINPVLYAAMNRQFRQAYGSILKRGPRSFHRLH

| Emax [1] [%] | EC50 [2] [µM] | inhibition [3] | Activity [4] | Activity [5] | inhibition [6] | Emax [7] [%] | EC50 [8] [µM] | SMILES |
| --- | --- | --- | --- | --- | --- | --- | --- | --- |
| 115 |  |  | inactive | inactive | inactive | 72 |  | Fc1ccc2[nH]cc(Cc3c[nH]c4ccccc34)c2c1 |
| 5 | > 10 | inactive | inactive | inactive | inactive |  |  | O=C(O)c1ccc2[nH]cc(Cc3c[nH]c4ccccc34)c2c1 |
| 57 | 10 |  | inactive | inactive | inactive |  |  | COC(=O)c1ccc2[nH]cc(Cc3c[nH]c4ccccc34)c2c1 |
| 31 | > 10 | inactive | inactive | inactive | inactive |  |  | COc1ccc2c(Cc3c[nH]c4cc(OC)ccc34)c[nH]c2c1 |
| -4 | > 10 | inactive | inactive | inactive | inactive |  |  | O=Cc1ccc2[nH]cc(Cc3c[nH]c4ccc(C=O)cc34)c2c1 |
| 106 | 3.44 |  | inactive | inactive | inactive |  |  | Brc1ccc2[nH]cc(Cc3c[nH]c4ccc(Br)cc34)c2c1 |
| 11 | > 10 | inactive | inactive | inactive | inactive |  |  | COC(=O)c1ccc2[nH]cc(Cc3c[nH]c4ccc(C(=O)OC)cc34)c2c1 |
| 49 | ≥ 10 | inactive | inactive | inactive | inactive |  |  | N#Cc1ccc2[nH]cc(Cc3c[nH]c4ccc(C#N)cc34)c2c1 |
| 86 | 4.96 |  | inactive | inactive | inactive |  |  | Clc1ccc2[nH]cc(Cc3c[nH]c4ccc(Cl)cc34)c2c1 |
| -22 | > 10 | inactive | inactive | inactive | inactive |  |  | Cc1ccc2c(Cc3c[nH]c4cc(C)ccc34)c[nH]c2c1 |

Second part, the molecule before the results:

| SMILES | Emax [1] [%] | EC50 [2] [µM] | inhibition [3] | Activity [4] | Activity [5] | inhibition [6] | Emax [7] [%] | EC50 [8] [µM] |
| --- | --- | --- | --- | --- | --- | --- | --- | --- |
| COc1ccc2[nH]cc(CC3C(=O)Nc4ccc(F)cc43)c2c1 (centres undefined) | -10 | > 10 | inactive | inactive | inactive | inactive |  |  |
| Clc1cccc2[nH]cc(Cc3c[nH]c4cccc(Cl)c34)c12 | 111 | 1.14 |  | inactive | inactive | inactive | 25 | > 10 |
| Fc1ccc2[nH]cc(Cc3c[nH]c4ccc(F)c(F)c34)c2c1F | 123 | 0.377 |  | inactive | inactive | inactive | -2 | > 10 |
| Cc1ccccc1C#Cc1ccc(CCC(=O)O)cc1 |  |  |  | inactive |  |  |  |  |
| O=[N+]([O-])c1ccc2[nH]cc(Cc3c[nH]c4ccc([N+](=O)[O-])cc34)c2c1 | 31 | > 10 | inactive | inactive | inactive | inactive |  |  |
| O=C(c1c[nH]c2ccccc12)c1c[nH]c2ccccc12 | 104 | 0.553 |  | inactive | inactive | inactive | 161 | 19 |
| O=C1Nc2ccccc2C1=Cc1c[nH]c2ccc(F)cc12 | -1 | > 10 | inactive | inactive | inactive | inactive |  |  |
| Fc1cc2[nH]cc(Cc3c[nH]c4cc(F)c(F)cc34)c2cc1F | 121 | 0.187 |  | inactive | inactive | inactive | 92 | 10.3 |
| c1ccc(COc2ccc3[nH]cc(Cc4c[nH]c5ccc(OCc6ccccc6)cc45)c3c2)cc1 | 36 | > 10 | inactive | inactive | inactive | inactive |  |  |
| O=[N+]([O-])c1ccc(C(c2c[nH]c3ccccc23)c2c[nH]c3ccccc23)cc1 | 6 | > 10 | inactive | inactive | inactive | inactive |  |  |
| Fc1cc2c(Cc3c[nH]c4cc(Cl)c(F)cc34)c[nH]c2cc1Cl | 83 | 10.8 |  |  | inactive | inactive | 181 | 3.98 |
| O=C1Nc2ccc(F)cc2C1Cc1c[nH]c2ccc(F)cc12 (centres undefined) | 16 | > 10 | inactive | inactive | inactive | inactive |  |  |
| Fc1cc2cc[nH]c2cc1F |  | > 10 |  |  |  |  |  | 2.97 |
| COc1cccc2[nH]cc(Cc3c[nH]c4cccc(OC)c34)c12 | 47 | ≥ 10 | inactive | inactive | inactive | inactive |  |  |
| Clc1cc(Cl)c2c(Cc3c[nH]c4cc(Cl)cc(Cl)c34)c[nH]c2c1 | 51 | ≥ 10 | inactive | inactive | inactive | inactive |  |  |
| COc1cccc2c(Cc3c[nH]c4c(OC)cccc34)c[nH]c12 | 18 | > 10 | inactive | inactive | inactive | inactive |  |  |
| COc1ccc2[nH]cc(CC3C(=O)Nc4ccccc43)c2c1 (centres undefined) | -21 | > 10 | inactive | inactive | inactive | inactive |  |  |
| COc1ccc2[nH]cc(/C=C3\C(=O)Nc4ccccc43)c2c1 | -10 | > 10 | inactive | inactive | inactive | inactive |  |  |
| Fc1ccc(C(c2c[nH]c3ccccc23)c2c[nH]c3ccccc23)cc1 | 8 | > 10 | inactive | inactive | inactive | inactive |  |  |
| O=C1Nc2ccc(F)cc2/C1=C/c1c[nH]c2ccc(F)cc12 | 5 | > 10 | inactive | inactive | inactive | inactive |  |  |
| O=C1Nc2ccccc2C1Cc1ccc2[nH]ccc2c1 (centres undefined) | 7 | > 10 | inactive | inactive | inactive | inactive |  |  |
| Clc1ccc(C(c2c[nH]c3ccccc23)c2c[nH]c3ccccc23)cc1 | -4 | > 10 | inactive | inactive | inactive | inactive |  |  |
| COc1ccc(C(c2c[nH]c3ccccc23)c2c[nH]c3ccccc23)cc1 | -3 | > 10 | inactive | inactive | inactive | inactive |  |  |
